Source: ChEMBL document CHEMBL3351780, “Novel hybrids of metronidazole and quinolones: synthesis, bioactive evaluation, cytotoxicity, preliminary antimicrobial mechanism and effect of metal ions on their transportation by human serum albumin” (Eur J Med Chem, 2014)
≈ marks a conversion by molar mass, not a printed value. Calls of active or inactive are those of the source. The calls are words filed in the database; no cut-off is given here.

Tests used:
[1] = Antibacterial activity against Eberthella typhosa by two-fold serial dilution method; assay type: functional
Procedure, shortened: (§1)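 MIC read as the lowest concentration giving complete growth inhibition. Two-fold serial dilutions were made in 96-well plates following NCCLS, giving a series down to 0.5 µg/mL (…32, 16, 8, 4, 2, 1, 0.5). Plates were inoculated and incubated at 37 °C for 24 h. A DMSO-with-inoculum control without drug was included. Growth was monitored visually and spectrophotometrically, in triplicate.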

Streptococcus pneumoniae = experiment: Antibacterial activity against Streptococcus pneumoniae by two-fold serial dilution method; assay type: functional
Procedure, shortened: (§2)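 Standard two-fold serial dilution in 96-well microtest plates following NCCLS. Top dilutions printed as 32, 16, 8, 4, 2, 1, 0.5 ug/mL. Wells inoculated and held at 37 °C for 24 h. Growth judged visually and by spectrophotometer, in triplicate. MIC is the lowest concentration giving complete growth inhibition.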

Bacillus spizizenii = experiment: Antibacterial activity against Bacillus subtilis ATCC 6633 by two-fold serial dilution method; assay type: functional; procedure, shortened: as §2
Calf thymus DNA = experiment: Binding affinity to calf thymus DNA by UV-vis spectroscopy; assay type: nucleic-acid assay; conditions: Bos taurus
Procedure, shortened: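 Calf thymus DNA held at a fixed concentration and titrated with increasing amounts of the compound. UV-vis absorption spectra were recorded at room temperature in 1.0 cm quartz cells, following the DNA band at 260 nm.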

Staphylococcus aureus [2] = experiment: Antibacterial activity against Staphylococcus aureus ATCC 25923 by two-fold serial dilution method; assay type: functional; procedure, shortened: as §2
[3] = Cytotoxicity against human LO2 cells assessed as inhibition of cell viability at 64 ug/ml after 24 hrs by MTT assay; assay type: cell-based, L02; conditions: read-out: INH
Procedure, shortened: (§3)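 LO2 hepatocytes were plated and left to attach for 24 h. DMSO stocks were diluted in medium and added, and cells were cultured for 24 h at 37 °C in humidified 5% CO2. MTT absorbance read at 490 nm. Three parallels. Inhibition computed as percent reduction of viable cells against drug-free control.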

[4] = Aqueous solubility of the compound by UV-spectrophotometry; assay type: physicochemical
Albumin [5] = target: T1, Albumin (Homo sapiens, UniProt P02768); experiment: Binding affinity to human serum albumin by fluorescence spectrophotometry in presence of Mg2+; assay type: ADME; conditions: isolated protein
Procedure, shortened: (§4)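 HSA-compound fluorescence measured in Tris-HCl (0.05 M Tris, 0.15 M NaCl, pH 7.4) with added metal chloride (CaCl2, KCl, MgCl2 or NiCl2). Excitation 295 nm, emission 300-450 nm, 298 K, 2.5 nm slits. The metal-ion effect is expressed as the ratio Kb/K0.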

[6] = Cytotoxicity against human LO2 cells assessed as inhibition of cell viability at 8 ug/ml after 24 hrs by MTT assay; assay type: cell-based, L02; conditions: read-out: INH; procedure, shortened: as §3
Candida albicans = experiment: Antifungal activity against Candida albicans ATCC 76615 after 24 hrs by microbroth dilution method; assay type: functional; conditions: ATCC 76615, 24 h
Procedure, shortened: (§5)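 Spore suspension prepared in sterile distilled water from one-day-old cultures on Sabouraud agar, final 1-5 x 10^3 spores/mL. Compounds were serially diluted in RPMI 1640 to give eleven dilutions. Incubation at 35 °C for 24 h. Growth read visually and spectrophotometrically, in triplicate. MIC is the lowest concentration with complete inhibition.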

[7] = Cytotoxicity against human A549 cells assessed as cell viability at 256 ug/ml after 24 hrs by CCK-8 assay; assay type: cell-based; conditions: read-out: Activity
Procedure, shortened: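 A549 cells were plated and allowed to attach for 24 h, then medium with the compound was added. The compound came from DMSO stocks diluted in medium to 8, 16, 32, 64, 128 and 256 µg/mL. Cells were kept at 37 °C in 5% CO2. Viability was read by CCK-8 absorbance at 450 nm against a drug-free control, three replicates.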

Escherichia coli = experiment: Antibacterial activity against Escherichia coli DH52 by two-fold serial dilution method; assay type: functional; procedure, shortened: as §2
Pichia norvegensis = experiment: Antifungal activity against Candida mycoderma after 24 hrs by microbroth dilution method; assay type: functional
Shigella dysenteriae = experiment: Antibacterial activity against Shigella dysenteriae by two-fold serial dilution method; assay type: functional; procedure, shortened: as §1
Albumin [8] = target: T1, Albumin; experiment: Drug transport index, ratio of Kb to K0 for human serum albumin by fluorescence spectrophotometry in presence of […]; assay type: ADME
Procedure, shortened: (§6)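 HSA in Tris-HCl (0.05 M Tris, 0.15 M NaCl, pH 7.4) with compound, in the presence of CaCl2, KCl, MgCl2 or NiCl2. Fluorescence was excited at 295 nm and emission recorded from 300 to 450 nm at 298 K, with 2.5 nm slits. Binding constants with the metal ion (Kb) and without it (K0) were expressed as Kb/K0.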

[9] = Octanol-water partition co-efficient, log P of the compound by shake flask method; assay type: physicochemical
Albumin [10] = target: T1, Albumin; experiment: Binding affinity to human serum albumin by fluorescence spectrophotometry; assay type: ADME; conditions: isolated protein
Procedure, shortened: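 HSA dissolved in Tris-HCl buffer (0.05 M Tris, 0.15 M NaCl, pH 7.4). Fluorescence emission scanned 300-450 nm at 298 K with excitation at 295 nm, 2.5 nm slits and 1.0 cm quartz cells.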

Saccharomyces cerevisiae = experiment: Antifungal activity against Saccharomyces cerevisiae after 24 hrs by microbroth dilution method; assay type: functional; procedure, shortened: as §5
Albumin [11] = target: T1, Albumin; experiment: Binding affinity to human serum albumin by fluorescence spectrophotometry in presence of Ca2+; assay type: ADME; conditions: isolated protein; procedure, shortened: as §4
Albumin [12] = target: T1, Albumin; experiment: Drug transport index, ratio of Kb to K0 for human serum albumin by fluorescence spectrophotometry in presence of Ca2+; assay type: ADME; procedure, shortened: as §6
Micrococcus luteus = experiment: Antibacterial activity against Micrococcus luteus by two-fold serial dilution method; assay type: functional; procedure, shortened: as §2
Pseudomonas aeruginosa = experiment: Antibacterial activity against Pseudomonas aeruginosa by two-fold serial dilution method; assay type: functional; procedure, shortened: as §2
Albumin [13] = target: T1, Albumin; experiment: Binding affinity to human serum albumin by fluorescence spectrophotometry in presence of Ni2+; assay type: ADME; conditions: isolated protein; procedure, shortened: as §4
[14] = Cytotoxicity against human LO2 cells assessed as inhibition of cell viability at 16 ug/ml after 24 hrs by MTT assay; assay type: cell-based, L02; conditions: read-out: INH; procedure, shortened: as §3
Albumin [15] = target: T1, Albumin; experiment: Drug transport index, ratio of Kb to K0 for human serum albumin by fluorescence spectrophotometry in presence of Ni2+; assay type: ADME; procedure, shortened: as §6
Staphylococcus aureus [16] = experiment: Antibacterial activity against methicillin-resistant Staphylococcus aureus N315 by two-fold serial dilution method; assay type: functional; procedure, shortened: as §1
[17] = Dissociation constant, pKa of the compound by UV-spectroscopy; assay type: physicochemical
Procedure, shortened: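 DMSO stock at 4.0 × 10^-3 mol/L added to 2 mL of buffer, then shaken 10 min at room temperature. Buffers were acetate (pH 4.0–5.0), MES (5.5–6.5), HEPES (7.0–8.0) and CHES (8.5–9.4), each from 500 mM stocks. Scans ran 210–400 nm and were normalized. Absolute differences from the acid spectrum were summed at 244 and 308 nm, plotted against pH and fitted to obtain pKa.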

[18] = Cytotoxicity against human LO2 cells assessed as inhibition of cell viability at 32 ug/ml after 24 hrs by MTT assay; assay type: cell-based, L02; conditions: read-out: INH; procedure, shortened: as §3
[19] = Cytotoxicity against human LO2 cells assessed as inhibition of cell viability at 128 ug/ml after 24 hrs by MTT assay; assay type: cell-based, L02; conditions: read-out: INH
Procedure, shortened: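 Human hepatocyte LO2 cells were plated, attached for 24 h, then exposed to the compound diluted in medium from DMSO stock, at 37 °C in 5% CO2. Viability was read by MTT at 490 nm. Inhibition was calculated as the percent reduction of viable cells versus a drug-free control, mean of three parallels.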

Albumin [20] = target: T1, Albumin; experiment: Drug transport index, ratio of Kb to K0 for human serum albumin by fluorescence spectrophotometry in presence of Mg2+; assay type: ADME; procedure, shortened: as §6
Albumin [21] = target: T1, Albumin; experiment: Binding affinity to human serum albumin by fluorescence spectrophotometry in presence of K+; assay type: ADME; conditions: isolated protein; procedure, shortened: as §4
Cyberlindnera jadinii = experiment: Antifungal activity against Candida utilis after 24 hrs by microbroth dilution method; assay type: functional; conditions: Williopsis jadinii; procedure, shortened: as §5
Aspergillus flavus = experiment: Antifungal activity against Aspergillus flavus ATCC 96918 after 24 hrs by microbroth dilution method

T1 sequence (P02768 whole entry): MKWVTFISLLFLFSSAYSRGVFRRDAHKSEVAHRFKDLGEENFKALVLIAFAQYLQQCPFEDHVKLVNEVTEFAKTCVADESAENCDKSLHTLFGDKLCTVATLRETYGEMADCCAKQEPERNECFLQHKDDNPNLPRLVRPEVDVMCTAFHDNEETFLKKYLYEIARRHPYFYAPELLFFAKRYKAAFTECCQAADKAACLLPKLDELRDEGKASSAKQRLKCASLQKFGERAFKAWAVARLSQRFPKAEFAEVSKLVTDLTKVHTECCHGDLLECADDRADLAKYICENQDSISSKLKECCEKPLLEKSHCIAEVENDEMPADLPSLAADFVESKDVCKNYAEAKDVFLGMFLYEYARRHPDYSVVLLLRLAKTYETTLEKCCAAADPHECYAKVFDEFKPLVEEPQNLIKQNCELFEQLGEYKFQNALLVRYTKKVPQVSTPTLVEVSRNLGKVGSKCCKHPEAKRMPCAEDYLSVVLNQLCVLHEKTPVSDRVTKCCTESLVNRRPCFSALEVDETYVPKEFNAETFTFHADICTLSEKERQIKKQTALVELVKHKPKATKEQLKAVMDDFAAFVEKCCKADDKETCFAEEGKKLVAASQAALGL

CCn1cc(C(=O)O)c(=O)c2cc(F)c(N3CCNCC3)cc21 [NORFLOXACIN]
MIC [1]: 4 µg/mL (≈ 12.5 µM)
MIC (Streptococcus pneumoniae): 1 µg/mL (≈ 3.13 µM)
MIC (Bacillus spizizenii): 1 µg/mL (≈ 3.13 µM)
Activity (Calf thymus DNA): Active

Cc1ncc([N+](=O)[O-])n1CC(O)Cn1cc(C(=O)O)c(=O)c2ccc(C(F)(F)F)cc21 (stereo unspecified)
MIC (Staphylococcus aureus [2]): 4 µg/mL (≈ 9.08 µM)
cytotoxicity at 24 h, 64 ug/ml [3]: 15.2%
solubility [4]: 790 µg/mL (≈ 1790 µM)
Kb (Albumin [5]): 5.63 ×10⁴ L/mol
cytotoxicity at 24 h, 8 ug/ml [6]: 3.6%
MIC (Candida albicans): 64 µg/mL (≈ 145 µM)
viability at 24 h, 256 ug/ml [7]: > 83%
MIC [1]: 8 µg/mL (≈ 18.2 µM)
MIC (Escherichia coli): 0.5 µg/mL (≈ 1.14 µM)
MIC (Streptococcus pneumoniae): 4 µg/mL (≈ 9.08 µM)
MIC (Pichia norvegensis): 64 µg/mL (≈ 145 µM)
MIC (Shigella dysenteriae): 0.5 µg/mL (≈ 1.14 µM)
Ratio (Albumin [8]): 1.51
logP [9]: -0.25
Kb (Albumin [10]): 5.15 ×10⁴ L/mol
MIC (Saccharomyces cerevisiae): 64 µg/mL (≈ 145 µM)
Kb (Albumin [11]): 3.61 ×10⁴ L/mol
Ratio (Albumin [12]): 1.43
MIC (Micrococcus luteus): 1 µg/mL (≈ 2.27 µM)
MIC (Pseudomonas aeruginosa): 4 µg/mL (≈ 9.08 µM)
Kb (Albumin [13]): 5.07 ×10⁴ L/mol
cytotoxicity at 24 h, 16 ug/ml [14]: 6.7%
MIC (Bacillus spizizenii): 4 µg/mL (≈ 9.08 µM)
Activity (Calf thymus DNA): Dose-dependent effect
Ratio (Albumin [15]): 1.02
MIC (Staphylococcus aureus [16]): 1 µg/mL (≈ 2.27 µM)
pKa [17]: 5.6
cytotoxicity at 24 h, 32 ug/ml [18]: 10.3%
cytotoxicity at 24 h, 128 ug/ml [19]: 17.5%
Ratio (Albumin [20]): 0.91
Kb (Albumin [21]): 3.42 ×10⁴ L/mol
MIC (Cyberlindnera jadinii): 512 µg/mL (≈ 1160 µM)

CCOC(=O)c1cn(CC2CO2)c2cc(C(F)(F)F)ccc2c1=O (racemic)
MIC [1]: 2 µg/mL (≈ 5.86 µM)
MIC (Pichia norvegensis): 32 µg/mL (≈ 93.8 µM)
MIC (Aspergillus flavus): 512 µg/mL (≈ 1500 µM)
MIC (Bacillus spizizenii): 31 µg/mL (≈ 90.8 µM)
MIC (Cyberlindnera jadinii): 512 µg/mL (≈ 1500 µM)

CCOC(=O)c1cn(CC2CO2)c2c(Cl)cc(Cl)cc2c1=O (racemic)
MIC [1]: 2 µg/mL (≈ 5.84 µM)
MIC (Pichia norvegensis): 1 µg/mL (≈ 2.92 µM)
MIC (Aspergillus flavus): 512 µg/mL (≈ 1500 µM)
MIC (Bacillus spizizenii): 2 µg/mL (≈ 5.84 µM)
MIC (Cyberlindnera jadinii): 512 µg/mL (≈ 1500 µM)
